Activity calls are given as the source filed them. The calls are words filed in the database; no cut-off is given here.

Data set [1] deals with HCT-15. As to the kind of experiment: Cell cycle arrest at M phase in human HCT15 cells assessed as suppression of CDC2 Tyr-15 phosphorylation at 5 to 20 uM after 12 to 24 hrs by Western blot analysis. It counts as functional, cell-based. An outline of the steps:
(§1)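 HCT-15 cells in RPMI/10% FBS exposed to test compound at various concentrations; lysates quantified by BCA, 30–50 μg protein run on 10% SDS-PAGE, transferred to PVDF, blocked 1 h in 5% milk/PBST, primary antibodies overnight at 4 °C, HRP anti-mouse IgG 1:1500 for 3 h at room temperature, ECL detection.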
(In general: Immunoblotting shows a protein as a band on a membrane.)

Data set [2] has as its system HCT-15. As to the kind of experiment: Cell cycle arrest in human HCT15 cells assessed as accumulation at S phase at 5 uM after 24 hrs using propidium-iodide staining by flow-cytometry (reference value: 34.1 %). It is filed as functional.
Data set [3] concerns HCT-116. In words: Growth inhibition of human HCT116 cells. It is filed as functional, cell-based. An outline of the steps: (§2)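 SRB assay: cells at 5 × 10^4 cells/mL were exposed to a concentration series for 3 days, fixed with 10% TCA and stained with sulforhodamine B. Survival was expressed as % of solvent-treated control and IC50 taken by nonlinear regression of % survival versus concentration. Media held 10% heat-inactivated FBS plus antibiotics: RPMI (HCT-15, HCT 116, HT-29), RPMI with 25 mM HEPES (SW480, SW620), DMEM (MRC-5, Hs68). Cultures were kept at 37 C, 5% CO2.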

Data set [4] deals with HCT-15. As to the kind of experiment: Induction of apoptosis in human HCT15 cells assessed as suppression of Bcl-xL expression at 5 to 20 uM after 24 hrs by Western blot analysis. It is filed as functional, cell-based. An outline of the steps: (§3)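 HCT-15 cells (RPMI, 10% heat-inactivated FBS, antibiotics-antimycotics, 37 C, 5% CO2) exposed to compound. Cells lysed, protein measured by BCA, 30-50 μg per lane resolved on 10% SDS-PAGE and electroblotted to PVDF. Membranes blocked 1 h in 5% nonfat milk/PBST, probed with primary antibodies overnight at 4 C, then HRP anti-mouse IgG 1:1500 for 3 h at room temperature. Detection by ECL; β-actin antibody available.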

In data set [5] the test system is HCT-15. In words: Cell cycle arrest in human HCT15 cells assessed as accumulation at G0/G1 phase at 20 uM after 24 hrs using propidium-iodide staining by flow-cytometry (reference value: 37.0 %). It counts as functional.
Data set [6] relates to HCT-15. As to the kind of experiment: Induction of apoptosis in human HCT15 cells assessed as change in Bax expression at 5 to 20 uM after 24 hrs by Western blot analysis. It counts as functional, cell-based. The essentials:
as §1

The subject of data set [7] is HCT-15. As to the kind of experiment: Cell cycle arrest in human HCT15 cells assessed as accumulation at G2/M phase at 5 uM after 12 hrs using propidium-iodide staining by flow-cytometry (reference value: 15.7 %). It counts as functional.
Data set [8] has as its system HCT-15. In words: Cell cycle arrest in human HCT15 cells assessed as accumulation at S phase at 5 uM after 12 hrs using propidium-iodide staining by flow-cytometry (reference value: 34.7 %). It counts as functional.
Data set [9] has as its system HCT-15. In words: Cytotoxicity against human HCT15 cells after 3 days. It counts as functional, cell-based. Particulars: HCT-15, 72 h. An outline of the steps: as §2
For data set [10], the system named is HCT-15. In words: Cell cycle arrest in human HCT15 cells assessed as accumulation at S phase at 10 uM after 24 hrs using propidium-iodide staining by flow-cytometry (reference value: 34.1 %). It counts as functional.
Data set [11] has as its system HCT-15. In words: Induction of apoptosis in human HCT15 cells assessed as increase in caspase-8 expression after 12 to 24 hrs by Western blot analysis. It counts as functional, cell-based. An outline of the steps: as §1
Data set [12] concerns HCT-15. In words: Induction of apoptosis in human HCT15 cells assessed as suppression of Bcl2 expression at 5 to 20 uM after 24 hrs by Western blot analysis. It counts as functional, cell-based. The essentials:
as §3

For data set [13], the system named is Mus musculus. As to the kind of experiment: Toxicity in human HCT15 cells xenografted nude BALB/c mouse assessed as body weight changes at 2 to 5 mg/kg, ip administered 3 times a week for 4 weeks measured after 9 to 30 days. It counts as organism-based, HCT-15. On the set-up: route intraperitoneal. Conditions: in vivo. The essentials:
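HCT-15 cells (2 × 10^6) were injected subcutaneously into the flank of BALB/c-nu (nu/nu) mice. Dosing began once tumours reached ca. 80 mm3, with mice randomised to groups of five. Compound (2 or 5 mg/kg) in ethanol-cremophor-H2O (0.5:0.5:99) was given ip three times weekly for four weeks. Controls received equal-volume vehicle. Body weight was monitored over the testing period, with tumour measurements over 30 days.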
On the technique in general: A xenograft is tissue or cells of one species grown in another, often human tumour cells in immunodeficient mice.

The test system of data set [14] is HCT-15. In words: Induction of apoptosis in human HCT15 cells assessed as PARP cleavage at 20 uM after 12 to 24 hrs by Western blot analysis. It counts as functional, cell-based. The essentials: as §1

`C[C@H]1CC[C@@]2(OC1)O[C@H]1C[C@H]3[C@@H]4CC[C@@H]5C[C@@H](O[C@@H]6O[C@H](CO)[C@H](O)[C@H](O)[C@H]6O[C@@H]6O[C@H](CO)[C@@H](O)[C@H](O)[C@H]6O)CC[C@]5(C)[C@H]4CC[C@]3(C)[C@H]1[C@@H]2C` [TIMOSAPONIN AIII]: the result in data set [1], in data set [4], in [11], in data set [12] and in data set [14] was Active. For the same compound, the Activity in data set [2] is listed as 37%; in data set [5] it was 43.4%; in data set [7] it was 20.5%; in data set [8] it was 22.5%; in data set [10], 15.3%; in [13], “Non-toxic”. In addition, the results for the IC50 in [3] and in [9] were 5.5 µM and 6.1 µM, respectively. The outcome in data set [6] was inactive.

For orientation: IC50 means the concentration at which inhibition is half-maximal.

The record behind these values is ChEMBL document CHEMBL2146382, “Cytotoxic and antineoplastic activity of timosaponin A-III for human colon cancer cells” (J Nat Prod, 2011).
